Screening results (PubChem BioAssay)
Sampled rows, rich in hits. Any-hit rate of the full collection: about 4%.
Ecoli rRNA inh = inhibits bacterial ribosomal RNA function over humanized ribosomes; E. coli WT GFP vs humanized-ribosome RFP mutants, fluorescence, 24 h; stronger effect = lower value; DMSO median 0, no signal -100; GFP signal change (wild-type ribosome), % (no concentration beside the values); actives 1.6% (n = 350,000);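 active = significant combined selectivity score with lowered wild-type GFP, culture density cut under 30%, mutant RFP and density less affected; inactive = any of these conditions unmet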
FN deposit inh = fibronectin deposition inhibition; inhibition, % at 12.6 µM; actives 0.086% (n = 350,000); AH1F fibroblasts, Alexa488-fibronectin deposition fluorescence, overnight; AID 743247;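 active = mean inhibition across replicates of 30% or more, regardless of how many single replicates reach that level; inconclusive = mean under 30% yet at least half of replicates reach 30%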;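 note: positive control wells lacked labelled fibronectin entirely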
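material = AH1F fibroblast monolayer depositing Alexa488-labelled fibronectin into matrix | amount = 10000 AH1F cells/well | buffer or medium = DMEM plus 2% serum, read in PBS | incubation = 1 h cell adhesion before compound, then overnight fibronectin incubation | detection = fluorescence at 485 nm excitation, 525 nm emission | evaluation = percent inhibition as loss of matrix-bound fibronectin fluorescence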
Statin myotox sup = suppressors of simvastatin-induced myotoxicity in C2C12 myotubes; rescue of ATP level, % at 7.49 µM; AID 602340; ATP luminescence, 48 h; scaled: DMSO 0, geranylgeraniol control 100; actives 0.78% (n = 330,000);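 active = mean ATP rescue above about 67%, or every replicate alone reaching that limit, limit read from the data, passing the limit was not always enough; inconclusive = no clear call, values can overlap the other calls; inactive = mean under the limit and some replicate under it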;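 note: myotubes were challenged with 10 µM simvastatin during compound exposure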
E-selectin induc = induces E-selectin expression in human endothelial cells | actives 0.37% (n = 260,000) | HUVEC E-selectin immunofluorescence imaging; normalized: neutral wells 0, TNF-alpha wells 100 | activation, % at 7.58 µM | AID 686992 | P16581;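 active = mean E-selectin-positive cell signal at least 10% of the positive control, reached in at least 60% of replicates, without over 20% cell loss; inconclusive = no rule given, readout overlaps actives, possibly toxicity-flagged; inactive = the rest, including those meeting only one limit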
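Test system – human umbilical vein endothelial cells (HUVEC), E-selectin induction · Input – 3,000 HUVEC seeded per well · Buffer or medium – EGM-2, gelatin · Compound dosing – single-point compound dose · Detection – immunofluorescence imaging · Measure – percent E-selectin-positive cells · Controls – TNF-alpha high, DMSO low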
FGF22 binding = shifts melting point of recombinant human FGF22; activity (Tm shift, normalised), % at 9.99 µM; AID 651658; Q9HCT0; recombinant FGF22 thermal shift, SYPRO orange fluorescence; percent of sucrose octasulfate shift, DMSO zero; actives 1.5% (n = 340,000);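 active = mean Tm shift, scaled 0 neutral to 100 positive control, at about 1.3% or above, every replicate too, limit read from the data; inconclusive = no clear call, values can overlap the other calls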
Target sequence (Q9HCT0 whole entry, looked up): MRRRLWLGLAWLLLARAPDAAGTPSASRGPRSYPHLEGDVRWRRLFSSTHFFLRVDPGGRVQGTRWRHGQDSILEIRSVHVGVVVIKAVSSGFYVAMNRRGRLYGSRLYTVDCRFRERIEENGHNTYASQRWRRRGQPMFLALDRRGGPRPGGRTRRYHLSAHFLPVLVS
SIRT5 block = inhibitors of human sirtuin-5 desuccinylase | Purified SirT5, succinyl-peptide AMC, trypsin-coupled fluorescence | inhibition, % at 15 µM | actives 1.1% (n = 330,000) | AID 652115; in the data active = inhibition above about 15%; inconclusive = no clear call, values can overlap the other calls
Target sequence (Q9NXA8 whole entry, looked up): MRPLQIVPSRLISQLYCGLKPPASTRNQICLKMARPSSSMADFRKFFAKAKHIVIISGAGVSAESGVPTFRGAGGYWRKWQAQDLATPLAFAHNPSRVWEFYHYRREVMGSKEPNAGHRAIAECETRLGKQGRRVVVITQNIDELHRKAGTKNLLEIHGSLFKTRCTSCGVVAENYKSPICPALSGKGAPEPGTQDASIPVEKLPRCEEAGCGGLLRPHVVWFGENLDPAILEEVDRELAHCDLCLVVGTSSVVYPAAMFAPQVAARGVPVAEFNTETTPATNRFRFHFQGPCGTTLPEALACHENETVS
HepG2 cytotox = HepG2 cell cytotoxicity | shares compounds with Ecoli rRNA inh | HepG2 viability, ATP luminescence, 72 h | activity change, negative = cytotoxicity, unspecified at 26 µM | 30 tested, under 10 active;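 active = compounds whose fitted half-maximal signal-loss concentration is at most twice their highest valid dose; inconclusive = flat curve with 30 to 70% signal loss, or poor fit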
AID977621 = wild-type E. coli growth inhibition versus H69 humanized strain – H69 mutant RFP, wild-type GFP, cherry-pick, dose response. shares compounds with Ecoli rRNA inh. fluorescence, 24 h. activity change, negative = inhibition at 50 µM. 1,900 tested, under 10 active. AID 977621;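 active = Wild-type ribosome reporter drop at least double the humanized mutant ribosome reporter drop, growth loss under a set limit; inconclusive = no clear call, values can overlap the other calls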;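 note: wild-type GFP and H69 mutant RFP strains grown together 50/50 in each well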
AID977628 = E. coli growth inhibition, wild-type GFP versus h24 humanized RFP strain, dose response, h24 mutant RFP vs wild-type GFP, cherry-pick; AID 977628; 1,900 tested, under 10 active; activity change, negative = inhibition at 50 µM; E. coli WT GFP strain growth, fluorescence, 24 h; shares compounds with Ecoli rRNA inh;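 active = compound lowering the normal-ribosome reporter at least twice as much as the humanized-ribosome reporter, growth loss under a set limit; inconclusive = no clear call, values can overlap the other calls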;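 note: wild-type GFP and h24 humanized RFP strains co-cultured 1 to 1 per well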
* hit, by the source's call; u = inconclusive; x = no result shown.

SMILES	Ecoli rRNA inh	FN deposit inh	Statin myotox sup	E-selectin induc	FGF22 binding	SIRT5 block	AID977621	AID977628	others
Cc1[nH]c(=S)sc1Cc1ccc(Cl)c(Cl)c1	-39.6*	x	x	x	0.4	-10.9	x	x	HepG2 cytotox=10.1
COc1ccc(C(=O)Cn2cc([N+](=O)[O-])nc2C)cc1	5.1	6.2	7.0	0.0	-0.3	-18.3	x	x
CCOC(=O)c1cnc2c(c(C)nn2C)c1Oc1ccc(OC)cc1	-13.9*	5.9	5.9	x	0.1	-4.2	3.82	-8.25
COc1ccccc1N(C)S(=O)(=O)c1ccc(C(=O)NC(C)c2ccccc2)cc1 (stereo not given)	-18.3*	5.8	-0.7	0.1	0.1	-1.0	x	u
CCC/C(O)=C1\C(=O)CCCC1=NCCc1c(C)[nH]c2ccc(C)cc12	2.7	5.6	31.7	-0.2	0.4	-0.5	x	x
CCOc1ccc2nc(SCC(=O)Nc3nonc3C)[nH]c2c1	-20.4*	5.9	x	4.7	0.3	-2.9	-15.4	-9.98
CCOC(=O)COc1cc2c(C(=O)OCC)c(C)oc2cc1Br	x	x	2.8	x	x	x	x	x
COC(=O)[C@@H](Cc1c[nH]c2ccccc12)NCc1cccc(B(O)O)c1	-20.2*	-2.9	2.4	-0.1	0.0	x	u	x
COc1ccc(C(=O)Cn2c(C)nc([N+](=O)[O-])c2Br)cc1	-35.4*	5.1	15.3	7.3	-0.2	x	x	-10.8
Cc1noc(C)c1NC(=O)Nc1ccc2c(c1)C(=O)N([C@H](C)CO)C[C@@H](C)[C@@H](CN(C)C(=O)Nc1ccc3c(c1)OCO3)OCCCC[C@@H](C)O2	-41.0*	2.6	x	-0.2	0.4	1.6	x	u	HepG2 cytotox=17.9
C[C@@H]1CN([C@@H](C)CO)C(=O)c2cc(-c3ccncc3)cnc2O[C@H]1CN(C)C(=O)C1CCCCC1	3.8	4.4	-13.7	0.9	-0.1	-2.1	x	x
O=C(CCNC(=O)c1ccccc1)Nc1ccc(Cl)c(S(=O)(=O)N2CCCCC2)c1	-40.8*	-9.8	3.2	-0.1	0.2	-2.6	-15.5	x
COC(c1ccccc1)c1nnc(CCC(=O)NCCCc2ccccc2)o1 (stereo not given)	10.2	-1.2	0.1	0.5	0.3	-4.0	x	x
C[C@@H]1CN([C@H](C)CO)C(=O)c2cccc(NC(=O)C3CC3)c2O[C@@H]1CN(C)Cc1ccncc1	2.6	x	-5.6	0.2	-0.2	0.5	x	x
COCc1[nH]nc2c1C(c1ccc3c(c1)OCO3)N(c1ccc(OC)cc1)C2=O (stereo not given)	-29.7*	5.1	x	-0.2	-0.3	x	4.74	0.031
CN(Cc1ccc(F)cc1)C(=O)CN1CCN(S(=O)(=O)c2ccc3c(c2)OCCCO3)CC1	-17.6*	5.5	-5.5	-0.4	-0.3	-0.1	x	u
Cc1ccc(Cn2c(=O)sc3ccccc3c2=O)cc1	x	x	10.1	x	x	x	x	x
CN(C)CCCN(C(=O)CCSc1ccccc1)c1nc2cc3c(cc2s1)OCO3	-31.1*	-10.7	26.2	x	-0.2	-3.4	-5.15	-3.77
[O-][n+]1ccccc1/C=C/c1ccccc1	-26.2*	0.9	x	5.8	0.1	-1.8	-11.5	u
CC(C)NC(=O)N(C)C[C@@H]1Oc2c(N)cccc2C(=O)N(C)C[C@H]1C	0.5	-9.1	x	x	x	x	x	x
